{"data": "Assay results of several laboratories", "target": "Serine-protein kinase ATM (ATM, Homo sapiens, UniProt Q13315)", "note": "Protocols differ between the studies behind these lines."}
{"Compound": "Cc1cnc(NC2CCOCC2)nc1-n1cnc(C(=O)NC(CN)c2cc(F)cc(Cl)c2)c1 (centres unmarked)", "read-out": "enzyme activity", "mode": "inhibitor", "method": "radiometric", "concentration": "1 µM", "quantity": "remaining activity", "result": "102%"}
{"Compound": "CN1CC(Oc2cnc(C#N)cc2-c2ccn3nc(NC(=O)C4CC4)cc3c2)C1", "read-out": "enzyme activity", "mode": "inhibitor", "concentration": "1 µM", "quantity": "inhibition", "result": "14%"}
{"Compound": "Cc1cc(NC(=O)c2cccc3cc(-c4cccc5[nH]nc(N)c45)ccc23)ccc1F", "read-out": "enzyme activity", "mode": "inhibitor", "concentration": "0.1 µM", "quantity": "activity vs control", "result": "94%"}
{"Compound": "CCCCNc1ncc2c(-c3ccc(F)cc3)nn(C[C@H]3CC[C@H](N)CC3)c2n1", "read-out": "target engagement in cells", "mode": "inhibitor", "method": "chemoproteomics", "concentration": "20 mM", "quantity": "inhibition", "result": "57.4%"}
{"Compound": "Cc1ccc(C(=O)NCc2ccsc2)cc1C#Cc1cn(C(C)C)c2ncnc(N)c12", "read-out": "enzyme activity", "mode": "inhibitor", "concentration": "1 µM", "quantity": "activity vs control", "result": "101%"}
{"Compound": "COc1cccc2c(NCc3ccccc3)nc(-n3c(N)nc4ccccc43)nc12", "read-out": "target engagement in cells", "mode": "inhibitor", "method": "chemoproteomics", "concentration": "20 mM", "quantity": "inhibition", "result": "-4.3%"}
{"Compound": "Cc1ccc(NC(=O)c2ccc(C)c(C(F)(F)F)c2)cc1C#Cc1nn(C2CCC(O)CC2)c2ncnc(N)c12 (centres unmarked)", "read-out": "cell-free assay", "concentration": "10 µM", "quantity": "remaining signal", "result": "102%"}
{"Compound": "COc1cc(Cl)c(C(=O)N[C@@H](CN[C@H]2CC[C@@H](N)CC2)Cc2ccc(C#N)cc2)cc1-c1ccc(CN[C@H](C)c2ccc(C)cc2)o1", "read-out": "enzyme activity", "mode": "inhibitor", "concentration": "1 µM", "quantity": "remaining activity", "result": "106%"}
